One test relates to A549. The test can be described thus: Cytotoxicity against human A549 cells after 24 hrs by SRB method. Type of test: functional, cell-based.
The subject of a further test is Escherichia coli. Nature of the test: Antimicrobial activity against Escherichia coli after 24 hrs by agar dilution method. The format is functional, organism-based. The method, boiled down: (§1)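 Each organism was tested separately by agar dilution. The MIC was recorded as the read-out and given in µM.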
(In agar dilution the substance is mixed into plates at graded concentrations.)

The test system of another test is Candida albicans. Nature of the test: Antimicrobial activity against Candida albicans after 24 hrs by agar dilution method. The format is functional. The method, boiled down: as §1
The test system of a further test is Staphylococcus aureus. The test can be described thus: Antimicrobial activity against Staphylococcus aureus after 24 hrs by agar dilution method. The format is functional, organism-based. The method, boiled down:
as §1

A further test relates to HL-60. The test can be described thus: Cytotoxicity against human HL60 cells after 72 hrs by MTT assay. Type of test: functional, cell-based. In general terms: Tetrazolium dyes change colour on reduction, which living cells bring about.

SMILES strings stand for the structures. Converted amounts (≈) assume the structure as drawn. The source made the active and inactive calls. The calls are words filed in the database; no cut-off is given here.

One may read the MIC as the lowest concentration found to suppress growth.

On to `C/C=C/C=C/C=C/C(=O)N[C@H]1CCCNC(=O)[C@H](C)NC(=O)[C@H](C(C)C)N(C)C1=O`, for which the inhibition entry in the test on A549 and in the test on HL-60 was “inactive” throughout. For the same compound, the MIC entry with Escherichia coli and in the test with Staphylococcus aureus was “inactive” each time. The minimal inhibitory concentration (MIC) with Candida albicans was found to be 30 µM (≈ 12.6 µg/mL).

With `C/C=C/C=C/C=C/C(=O)N[C@H]1CCCNC(=O)[C@H](C)N(C)C(=O)[C@H](C(C)C)NC1=O` [SCLEROTIOTIDE A], the inhibition result with A549 and in the test on HL-60 was “inactive” each time. Besides, the MIC entry with Escherichia coli and with Staphylococcus aureus was “inactive” in each case. This compound had a minimal inhibitory concentration (MIC) against Candida albicans of 7.5 µM (≈ 3.14 µg/mL).

As to `C/C=C/C=C/C(=O)N[C@H]1CCCNC(=O)[C@H](C)N(C)C(=O)[C@H](C(C)C)N(C)C1=O` [SCLEROTIOTIDE B], the inhibition result with A549 and in the test on HL-60 was “inactive” throughout. In addition, the MIC result in the test on Escherichia coli and in the test with Staphylococcus aureus was “inactive” in each case. For the same compound, inhibition of growth in the test on Candida albicans (MIC) required 3.8 µM (≈ 1.54 µg/mL).

For `CC(C)[C@H]1C(=O)N(C)[C@@H](C)C(=O)NCCC[C@H](NC(=O)/C=C/C=C/C=O)C(=O)N1C` [SCLEROTIOTIDE F], the inhibition entry with A549 and with HL-60 was “inactive” each time. Besides, the MIC result in the test on Escherichia coli and in the test with Staphylococcus aureus was “inactive” throughout. In addition, the MIC in the test with Candida albicans came out at 30 µM (≈ 12.6 µg/mL).

Regarding `CC(C)[C@H]1C(=O)N(C)[C@@H](C)C(=O)NCCC[C@H](NC(=O)/C=C/C=C/[C@@H](O)[C@@H](C)O)C(=O)N1C` [SCLEROTIOTIDE I], the inhibition entry with A549 and in the test on HL-60 was “inactive” in each case. The MIC result in the test on Escherichia coli and in the test with Staphylococcus aureus was “inactive” each time. This compound also came in with a minimal inhibitory concentration (MIC) in the test with Candida albicans of 6.7 µM (≈ 3.13 µg/mL).

For the origin of these results see ChEMBL document CHEMBL1165987, “Cyclic tripeptides from the halotolerant fungus Aspergillus sclerotiorum PT06-1” (2010).
